From ChEMBL document CHEMBL4823258, “Development of Dimethylisoxazole-Attached Imidazo[1,2-a]pyridines as Potent and Selective CBP/P300 Inhibitors” (J Med Chem, 2021)
The source made the active and inactive calls. The calls are words filed in the database; no cut-off is given here.

How the values were obtained:
[1] = target: T1, Bromodomain-containing protein 4 (Homo sapiens, UniProt O60885); test: Inhibition of His-tagged BRD4 BD1 (unknown origin) using biotinylated-JQ1 peptide as substrate incubated for 1 hr by AlphaScreen assay
Homo sapiens = species on record: Homo sapiens; test: Selectivity ratio of IC50 for His-tagged BRD4 BD1 (unknown origin) using biotinylated-JQ1 peptide as substrate to IC50 for His-tagged CBP (unknown origin) using biotinylated-H3K56ac peptide as substrate incubated for 1 hr by AlphaScreen assay
CREB-binding protein [2] = target: T2, CREB-binding protein (Homo sapiens, UniProt Q92793); test: Inhibition of His-tagged CBP (unknown origin) using biotinylated-H3K56ac peptide as substrate incubated for 1 hr by AlphaScreen assay
Target sequence in this assay (Q92793 whole entry): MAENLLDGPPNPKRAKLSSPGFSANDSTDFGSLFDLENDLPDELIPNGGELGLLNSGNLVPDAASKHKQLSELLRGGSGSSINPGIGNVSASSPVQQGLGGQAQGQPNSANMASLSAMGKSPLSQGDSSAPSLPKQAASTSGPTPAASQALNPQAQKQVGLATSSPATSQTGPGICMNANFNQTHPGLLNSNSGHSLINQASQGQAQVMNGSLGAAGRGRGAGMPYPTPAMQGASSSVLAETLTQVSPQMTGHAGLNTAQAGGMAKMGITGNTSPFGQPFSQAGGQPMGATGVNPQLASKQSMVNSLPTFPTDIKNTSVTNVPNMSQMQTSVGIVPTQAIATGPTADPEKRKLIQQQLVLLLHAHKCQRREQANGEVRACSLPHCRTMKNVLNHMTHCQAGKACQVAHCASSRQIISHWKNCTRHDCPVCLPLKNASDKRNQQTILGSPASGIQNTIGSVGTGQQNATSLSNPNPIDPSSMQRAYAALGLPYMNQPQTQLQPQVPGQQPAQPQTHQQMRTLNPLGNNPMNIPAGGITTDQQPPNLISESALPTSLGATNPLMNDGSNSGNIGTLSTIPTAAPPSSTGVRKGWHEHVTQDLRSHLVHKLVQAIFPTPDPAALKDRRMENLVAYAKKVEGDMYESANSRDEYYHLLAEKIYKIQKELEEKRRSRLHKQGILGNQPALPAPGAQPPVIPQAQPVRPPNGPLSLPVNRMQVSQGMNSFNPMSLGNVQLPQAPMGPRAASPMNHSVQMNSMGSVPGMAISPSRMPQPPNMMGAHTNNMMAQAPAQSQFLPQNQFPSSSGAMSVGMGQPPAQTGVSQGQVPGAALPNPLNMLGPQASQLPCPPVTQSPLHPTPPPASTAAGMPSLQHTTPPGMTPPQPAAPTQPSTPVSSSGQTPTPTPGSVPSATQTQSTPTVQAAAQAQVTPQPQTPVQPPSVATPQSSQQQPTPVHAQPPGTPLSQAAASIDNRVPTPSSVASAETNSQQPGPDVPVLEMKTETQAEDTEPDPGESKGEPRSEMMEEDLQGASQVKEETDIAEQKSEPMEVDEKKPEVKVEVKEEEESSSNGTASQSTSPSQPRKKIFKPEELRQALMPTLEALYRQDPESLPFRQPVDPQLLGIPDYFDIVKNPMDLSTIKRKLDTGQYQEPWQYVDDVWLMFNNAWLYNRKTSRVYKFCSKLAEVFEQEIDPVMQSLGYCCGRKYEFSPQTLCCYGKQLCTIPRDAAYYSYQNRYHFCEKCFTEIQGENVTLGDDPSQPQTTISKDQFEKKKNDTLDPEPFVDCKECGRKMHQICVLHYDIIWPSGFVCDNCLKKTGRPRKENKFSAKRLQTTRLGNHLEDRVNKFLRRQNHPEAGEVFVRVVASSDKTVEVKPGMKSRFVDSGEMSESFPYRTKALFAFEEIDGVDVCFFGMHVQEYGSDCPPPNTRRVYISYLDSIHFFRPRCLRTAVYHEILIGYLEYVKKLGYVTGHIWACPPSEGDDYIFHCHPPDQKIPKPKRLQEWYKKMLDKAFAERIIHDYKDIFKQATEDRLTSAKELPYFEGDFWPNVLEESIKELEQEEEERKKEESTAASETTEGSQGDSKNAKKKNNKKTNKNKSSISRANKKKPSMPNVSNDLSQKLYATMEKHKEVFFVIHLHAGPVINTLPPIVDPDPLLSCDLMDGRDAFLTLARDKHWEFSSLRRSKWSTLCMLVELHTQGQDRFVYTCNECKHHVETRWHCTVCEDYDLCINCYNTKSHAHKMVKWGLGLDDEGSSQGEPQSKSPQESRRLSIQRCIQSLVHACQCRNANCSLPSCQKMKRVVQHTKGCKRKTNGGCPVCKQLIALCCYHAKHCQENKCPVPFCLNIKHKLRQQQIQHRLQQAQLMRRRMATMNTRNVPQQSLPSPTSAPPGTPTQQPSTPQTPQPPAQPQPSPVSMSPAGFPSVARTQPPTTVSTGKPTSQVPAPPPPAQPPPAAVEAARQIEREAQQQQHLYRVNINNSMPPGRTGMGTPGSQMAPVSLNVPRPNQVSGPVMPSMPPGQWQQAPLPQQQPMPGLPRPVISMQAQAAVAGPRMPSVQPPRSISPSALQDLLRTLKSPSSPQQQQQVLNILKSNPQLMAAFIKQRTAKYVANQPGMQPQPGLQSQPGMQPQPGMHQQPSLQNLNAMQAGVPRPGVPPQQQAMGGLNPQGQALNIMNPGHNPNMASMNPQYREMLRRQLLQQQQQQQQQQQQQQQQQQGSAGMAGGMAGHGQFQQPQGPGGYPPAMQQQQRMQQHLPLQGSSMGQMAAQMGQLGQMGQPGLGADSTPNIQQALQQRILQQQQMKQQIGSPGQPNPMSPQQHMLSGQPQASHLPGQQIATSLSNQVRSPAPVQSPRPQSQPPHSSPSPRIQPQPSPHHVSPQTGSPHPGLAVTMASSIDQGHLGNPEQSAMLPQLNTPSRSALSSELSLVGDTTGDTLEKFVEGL

MOLM-13 = test: Cytotoxicity against human MOLM-13 cells assessed as cell growth inhibition incubated for 5 days by CellTiter-Glo luminescence assay; format: functional, cell-based; settings: MOLM-13, 120 h
[3] = target: CREB-binding protein/Histone acetyltransferase p300 (Homo sapiens) (UniProt Q09472+Q92793); test: Inhibition of CBP/EP300 in human MM1.S cells assessed as perturbation of IRF4/Myc axis at 2.5 uM incubated for 24 hrs by immunoblot analysis
[4] = target: T3, Histone acetyltransferase p300 (Homo sapiens, UniProt Q09472); test: Binding affinity to human partial length EP300 (A1040 to G1161 residues) expressed in bacterial expression system by BromoELECT assay
Outline: (§1)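 Kd by Eurofins BromoELECT, standard protocol, measured in duplicate.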

CREB-binding protein [5] = target: T2, CREB-binding protein; test: Binding affinity to human partial length CREBBP (R1081 to G1197 residues) expressed in bacterial expression system by BromoELECT assay; outline: as §1
Target sequence in this assay (Q92793 whole entry): as above

[6] = target: T1, Bromodomain-containing protein 4; test: Binding affinity to human partial length BRD4 bromodomain 1 long isoform (N44 to E168 residues) expressed in bacterial expression system assessed as melting temperature by differential scanning fluorometry (reference value: 50.1 degreeC)
CREB-binding protein [7] = target: T2, CREB-binding protein; test: Inhibition of CBP in human MOLM-13 cells assessed as reduction in H3K27Ac level at 1 to 10 uM incubated for 2 hrs by Western blot analysis; format: cell-based; settings: dose 1-10 µM
Target sequence in this assay (Q92793 2-2442 limits assumed): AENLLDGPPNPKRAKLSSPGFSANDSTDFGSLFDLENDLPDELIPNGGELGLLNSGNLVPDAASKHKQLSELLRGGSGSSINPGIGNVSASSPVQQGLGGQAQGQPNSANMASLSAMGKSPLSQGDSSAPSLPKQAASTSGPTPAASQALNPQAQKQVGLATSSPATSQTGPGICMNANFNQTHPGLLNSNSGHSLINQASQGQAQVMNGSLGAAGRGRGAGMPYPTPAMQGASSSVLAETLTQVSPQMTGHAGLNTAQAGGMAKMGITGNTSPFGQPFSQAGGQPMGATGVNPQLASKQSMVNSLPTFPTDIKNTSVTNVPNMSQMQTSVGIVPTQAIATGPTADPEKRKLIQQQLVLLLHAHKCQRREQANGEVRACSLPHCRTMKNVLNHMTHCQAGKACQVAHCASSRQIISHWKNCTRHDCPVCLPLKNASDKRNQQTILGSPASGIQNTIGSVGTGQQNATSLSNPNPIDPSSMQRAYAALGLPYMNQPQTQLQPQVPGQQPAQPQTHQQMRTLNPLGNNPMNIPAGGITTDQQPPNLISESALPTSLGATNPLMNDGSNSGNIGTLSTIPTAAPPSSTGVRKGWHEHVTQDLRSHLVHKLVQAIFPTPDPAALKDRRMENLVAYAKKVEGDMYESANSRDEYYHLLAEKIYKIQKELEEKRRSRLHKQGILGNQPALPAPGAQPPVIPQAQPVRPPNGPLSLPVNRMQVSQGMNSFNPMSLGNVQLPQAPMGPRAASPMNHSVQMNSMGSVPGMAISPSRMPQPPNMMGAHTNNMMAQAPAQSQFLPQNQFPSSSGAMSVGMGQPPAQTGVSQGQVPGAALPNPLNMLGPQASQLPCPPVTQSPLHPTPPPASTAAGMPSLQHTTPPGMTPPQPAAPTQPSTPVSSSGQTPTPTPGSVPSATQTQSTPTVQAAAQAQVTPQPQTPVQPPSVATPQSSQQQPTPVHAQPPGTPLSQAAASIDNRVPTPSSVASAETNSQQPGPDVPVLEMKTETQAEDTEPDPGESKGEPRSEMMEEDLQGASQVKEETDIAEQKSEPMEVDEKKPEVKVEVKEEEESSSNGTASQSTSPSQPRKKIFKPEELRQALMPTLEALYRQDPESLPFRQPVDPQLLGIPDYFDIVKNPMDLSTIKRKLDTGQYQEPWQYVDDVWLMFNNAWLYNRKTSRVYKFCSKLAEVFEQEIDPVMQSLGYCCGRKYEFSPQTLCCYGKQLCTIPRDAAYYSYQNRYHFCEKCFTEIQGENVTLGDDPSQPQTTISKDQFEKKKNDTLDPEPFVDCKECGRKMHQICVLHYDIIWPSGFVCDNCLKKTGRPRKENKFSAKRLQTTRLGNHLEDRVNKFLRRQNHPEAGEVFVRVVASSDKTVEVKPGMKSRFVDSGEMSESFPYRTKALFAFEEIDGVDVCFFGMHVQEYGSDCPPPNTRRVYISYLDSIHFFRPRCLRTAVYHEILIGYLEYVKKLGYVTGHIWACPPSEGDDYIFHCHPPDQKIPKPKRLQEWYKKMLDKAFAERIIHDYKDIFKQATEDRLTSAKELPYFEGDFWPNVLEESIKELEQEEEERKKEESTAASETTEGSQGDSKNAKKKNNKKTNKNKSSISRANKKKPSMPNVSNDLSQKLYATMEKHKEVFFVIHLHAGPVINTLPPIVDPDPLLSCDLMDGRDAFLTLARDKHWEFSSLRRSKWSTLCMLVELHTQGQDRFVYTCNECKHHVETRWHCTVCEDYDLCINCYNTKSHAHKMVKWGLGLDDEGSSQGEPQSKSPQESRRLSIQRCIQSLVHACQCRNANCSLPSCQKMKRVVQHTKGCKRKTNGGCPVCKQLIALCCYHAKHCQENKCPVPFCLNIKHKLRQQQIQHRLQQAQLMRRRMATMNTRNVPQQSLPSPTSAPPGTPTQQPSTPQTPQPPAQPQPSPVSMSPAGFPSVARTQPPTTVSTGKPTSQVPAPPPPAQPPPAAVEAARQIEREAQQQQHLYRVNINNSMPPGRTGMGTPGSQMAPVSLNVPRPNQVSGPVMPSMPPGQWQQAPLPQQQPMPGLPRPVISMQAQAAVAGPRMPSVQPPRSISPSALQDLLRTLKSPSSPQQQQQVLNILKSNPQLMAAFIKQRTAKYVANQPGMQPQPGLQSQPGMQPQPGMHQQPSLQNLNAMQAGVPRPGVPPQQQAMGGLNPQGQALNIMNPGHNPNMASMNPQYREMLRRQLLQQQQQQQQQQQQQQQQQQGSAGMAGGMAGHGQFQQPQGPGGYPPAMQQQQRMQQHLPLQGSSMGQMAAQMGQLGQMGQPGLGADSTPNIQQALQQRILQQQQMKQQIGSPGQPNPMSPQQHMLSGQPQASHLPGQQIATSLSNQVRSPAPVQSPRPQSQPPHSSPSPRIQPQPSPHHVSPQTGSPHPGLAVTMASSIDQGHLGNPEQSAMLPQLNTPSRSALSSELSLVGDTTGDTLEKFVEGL

CREB-binding protein [8] = target: T2, CREB-binding protein; test: Inhibition of CBP in human MOLM-13 cells assessed as depletion of Myc at 1 to 10 uM incubated for 2 hrs by Western blot analysis; format: cell-based; settings: dose 1-10 µM
Target sequence in this assay (Q92793 2-2442 limits assumed): as above

CREB-binding protein [9] = target: T2, CREB-binding protein; test: Inhibition of CBP in human MOLM-13 cells assessed as reduction in H3K27Ac level at 3 uM incubated for 2 hrs
Target sequence in this assay (Q92793 2-2442 limits assumed): as above

[10] = target: T3, Histone acetyltransferase p300; test: Binding affinity to human partial length EP300 (A1040 to G1161 residues) expressed in bacterial expression system assessed as melting temperature by differential scanning fluorometry (reference value: 42.1 degreeC)
[11] = target: T1, Bromodomain-containing protein 4; test: Binding affinity to human partial length BRD4 bromodomain 1 long isoform (N44 to E168 residues) expressed in bacterial expression system by BromoELECT assay; outline: as §1
CREB-binding protein [12] = target: T2, CREB-binding protein; test: Binding affinity to human partial length CREBBP (R1081 to G1197 residues) expressed in bacterial expression system assessed as melting temperature by differential scanning fluorometry (reference value: 46.7 degreeC)
Target sequence in this assay (Q92793 2-2442 limits assumed): as above

COc1ccc(CCc2nc3cc(-c4c(C)noc4C)ccn3c2NC(C)(C)CC(C)(C)C)cc1
IC50 [1]: > 50 µM
Ratio IC50 (Homo sapiens): > 2

COc1ccc(-c2nc3cc(-c4c(C)noc4C)ccn3c2NC23CC4CC(CC(C4)C2)C3)cc1
IC50 [1]: > 50 µM
Ratio IC50 (Homo sapiens): > 23

COc1ccc(CCc2nc3cc(-c4c(C)noc4C)ccn3c2NC(C)C)cc1
Ratio IC50 (Homo sapiens): 34
IC50 (CREB-binding protein [2]): 0.29 µM

CCOc1ccc(CCc2nc3cc(-c4c(C)noc4C)ccn3c2NC(C)(C)CC(C)(C)C)cc1Cl
IC50 [1]: > 50 µM
Ratio IC50 (Homo sapiens): > 2

COc1ccc(CCc2nc3cc(-c4c(C)noc4C)ccc3n2C[C@H](C)N2CCOCC2)cc1Cl
IC50 (MOLM-13): 1.53 µM
IC50 [1]: 7.94 µM

CCOc1ccc(CCc2nc3cc(-c4c(C)noc4C)ccn3c2NC2CCCCC2)cc1Cl
IC50 [1]: > 50 µM
Ratio IC50 (Homo sapiens): 20

CCOc1ccc(CCc2nc3cc(-c4c(C)noc4C)ccn3c2NC2CCCCC2)cc1
Ratio IC50 (Homo sapiens): 30

COc1ccc(CCc2nc3cc(-c4c(C)noc4C)ccn3c2NCCN2CCOCC2)cc1
Ratio IC50 (Homo sapiens): 7

CCCOc1ccc(CCc2nc3cc(-c4c(C)noc4C)ccn3c2NC2CCCCC2)cc1
Ratio IC50 (Homo sapiens): 28

COc1ccc(CCc2nc3cc(-c4c(C)noc4C)ccn3c2NC23CC4CC(CC(C4)C2)C3)cc1
Ratio IC50 (Homo sapiens): 8

COc1ccc(CCCc2nc3cc(-c4c(C)noc4C)ccn3c2NC2CCCCC2)cc1
Ratio IC50 (Homo sapiens): 3

Cc1noc2cc(-c3ccn4c(NC5CCCCC5)c(CCc5ccccc5)nc4c3)ccc12
inhibition [3]: inactive
IC50 [1]: 3.02 µM
Ratio IC50 (Homo sapiens): 0.06
IC50 (CREB-binding protein [2]): > 50 µM

Cc1noc(C)c1-c1ccc2nc(-c3ccc(N4CCN(C(=O)CCCC(=O)NCCCOCCOCCOCCCNC(=O)CCCC[C@@H]5SC[C@@H]6NC(=O)N[C@@H]65)CC4)cc3)c(NC3CCCCC3)n2c1
Kd [4]: 13 µM

Cc1noc(C)c1-c1ccn2c(NC(C)(C)CC(C)(C)C)c(CCc3ccccc3)nc2c1
Ratio IC50 (Homo sapiens): 1

CN1Cc2cc(-c3ccn4c(NC5CCCCC5)c(CCc5ccccc5)nc4c3)ccc2NC1=O
Ratio IC50 (Homo sapiens): 1

COc1ccc(-c2nc3cc(-c4c(C)noc4C)ccn3c2NC2CCCCC2)cc1
IC50 [1]: > 50 µM
Ratio IC50 (Homo sapiens): > 4

COc1ccc(CCc2nc3cc(-c4c(C)noc4C)ccn3c2NC2CCCCC2)cc1Cl
Kd (CREB-binding protein [5]): 0.315 µM
Tm [6]: 50.1 °C
inhibition (CREB-binding protein [7]): Active
inhibition (CREB-binding protein [8]): Active
Kd [4]: 0.215 µM
inhibition [3]: Active
IC50 (MOLM-13): 1.74 µM
inhibition (CREB-binding protein [9]): Active
Tm [10]: 47 °C
Kd [11]: > 10 µM
Tm (CREB-binding protein [12]): 51.7 °C

Cc1noc(C)c1-c1ccn2c(NCC(=O)OC(C)(C)C)c(CCc3ccccc3)nc2c1
IC50 [1]: > 50 µM
Ratio IC50 (Homo sapiens): > 6

COc1ccc(CCc2nc3cc(-c4c(C)noc4C)ccn3c2NCc2ccc(Cl)cc2)cc1
IC50 [1]: 7.94 µM
Ratio IC50 (Homo sapiens): 5
IC50 (CREB-binding protein [2]): 1.6 µM

Cc1noc(C)c1-c1ccn2c(NC34CC5CC(CC(C5)C3)C4)c(CCc3ccccc3)nc2c1
Ratio IC50 (Homo sapiens): 7

COc1ccc(CCc2nc3cc(-c4c(C)noc4C)ccn3c2NCc2ccccc2)cc1
Ratio IC50 (Homo sapiens): 4

COc1ccc(CCc2nc3cc(-c4c(C)noc4C)ccn3c2NC2CCCCC2)cc1OC
Ratio IC50 (Homo sapiens): 8
IC50 (CREB-binding protein [2]): 0.75 µM

COc1ccc(CCc2nc3cc(-c4c(C)noc4C)ccn3c2NC(C)(C)C)cc1
IC50 [1]: > 50 µM
Ratio IC50 (Homo sapiens): > 21

COc1ccc(CCc2nc3cc(-c4c(C)noc4C)ccn3c2NC2CCCCC2)cc1
Kd (CREB-binding protein [5]): 0.265 µM
Tm [6]: 51.1 °C
Kd [4]: 0.285 µM
Ratio IC50 (Homo sapiens): 41
Tm [10]: 46.8 °C
Kd [11]: 9.2 µM
Tm (CREB-binding protein [12]): 51.5 °C

COc1ccc(Cc2nc3cc(-c4c(C)noc4C)ccn3c2NC2CCCCC2)cc1
Ratio IC50 (Homo sapiens): 2

COc1ccc(CCCc2nc3cc(-c4c(C)noc4C)ccn3c2NC(C)(C)CC(C)(C)C)cc1
IC50 [1]: > 50 µM
Ratio IC50 (Homo sapiens): 1
IC50 (CREB-binding protein [2]): > 50 µM

Cc1noc(C)c1-c1ccn2c(NC3CCCCC3)c(CCc3ccccc3)nc2c1
Tm [6]: 51 °C
Ratio IC50 (Homo sapiens): 10
Tm [10]: 44.7 °C
Tm (CREB-binding protein [12]): 49.2 °C

CCOc1ccc(CCc2nc3cc(-c4c(C)noc4C)ccn3c2NC(C)(C)CC(C)(C)C)cc1
Ratio IC50 (Homo sapiens): > 1

COc1ccc(CCCc2nc3cc(-c4c(C)noc4C)ccn3c2NC2CCCCC2)cc1Cl
Tm [6]: 51.6 °C
IC50 [1]: 24.5 µM
Ratio IC50 (Homo sapiens): 3
Tm [10]: 50.6 °C
Tm (CREB-binding protein [12]): 55.2 °C
IC50 (CREB-binding protein [2]): 8.96 µM

Cc1[nH]nc2cc(-c3ccn4c(NC5CCCCC5)c(CCc5ccccc5)nc4c3)ccc12
inhibition [3]: inactive
IC50 [1]: 0.51 µM
Ratio IC50 (Homo sapiens): 0.06
IC50 (CREB-binding protein [2]): 8.02 µM

COc1ccc(-c2nc3cc(C)cc(C)n3c2NC(C)(C)CC(C)(C)C)cc1
IC50 [1]: > 50 µM
Ratio IC50 (Homo sapiens): > 3

COc1ccc(CCc2nc3cc(-c4c(C)noc4C)ccn3c2NC(C)C)cc1OC
Ratio IC50 (Homo sapiens): 6

Cc1noc(C)c1-c1ccn2c(NC(C)(C)CC(C)(C)C)c(CCc3ccc(OC(C)C)cc3)nc2c1
IC50 [1]: > 50 µM
Ratio IC50 (Homo sapiens): 1
IC50 (CREB-binding protein [2]): > 50 µM

COc1ccc(-c2nc3cc(C)cc(C)n3c2NC23CC4CC(CC(C4)C2)C3)cc1
IC50 [1]: > 50 µM
Ratio IC50 (Homo sapiens): > 3

COc1ccc(-c2nc3cc(-c4c(C)noc4C)ccn3c2NCC(=O)OC(C)(C)C)cc1
Ratio IC50 (Homo sapiens): > 3

Cc1noc(C)c1-c1ccn2c(NC(C)(C)C)c(CCc3ccccc3)nc2c1
Ratio IC50 (Homo sapiens): 6
